From ChEMBL document CHEMBL1649261, “Pharmacodynamic profile of tigecycline against methicillin-resistant Staphylococcus aureus in an experimental pneumonia model” (Antimicrob Agents Chemother, 2009)

Experiments:
Assay type in all cases: functional
Staphylococcus aureus [1] = test: Antibacterial activity against hospital-acquired methicillin-resistant Staphylococcus aureus 56 by microdilution method
Outline: (§1)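 Tigecycline MIC measured in triplicate by broth microdilution following CLSI guidelines. Isolates were stored at −80°C in skim milk and subcultured twice on blood agar before testing.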

Staphylococcus aureus [2] = test: Antibacterial activity against hospital-acquired methicillin-resistant Staphylococcus aureus 152 by microdilution method; outline: as §1
Staphylococcus aureus [3] = test: Antibacterial activity against community-acquired methicillin-resistant Staphylococcus aureus 147 by microdilution method; outline: as §1
Staphylococcus aureus [4] = test: Antibacterial activity against methicillin-susceptible Staphylococcus aureus ATCC 29213 by microdilution method; outline: as §1
Staphylococcus aureus [5] = test: Antibacterial activity against community-acquired methicillin-resistant Staphylococcus aureus 144 by microdilution method; outline: as §1

C[C@H]1COc2c(N3CCN(C)CC3)c(F)cc3c(=O)c(C(=O)O)cn1c23.C[C@H]1COc2c(N3CCN(C)CC3)c(F)cc3c(=O)c(C(=O)O)cn1c23.O [LEVOFLOXACIN] showed an MIC (Staphylococcus aureus [1]) of 0.25 µg/mL, an MIC (Staphylococcus aureus [2]) of 0.25 µg/mL and an MIC (Staphylococcus aureus [3]) of 8 µg/mL. It also gave an MIC (Staphylococcus aureus [4]) of 0.25 µg/mL and an MIC (Staphylococcus aureus [5]) of 0.5 µg/mL.
